Source: PubChem BioAssay (The Scripps Research Institute Molecular Screening Center)
MBD2 inh – inhibitors of MBD2 binding to methylated DNA, primary screen, biochemical, TR-FRET, DNA-binding domain, human; MBD2 binding to methylated oligonucleotide; inhibition, % at 4.4 µM; 0.31% of 370,000 active; AID 686964, 2013; in the data active = inhibition above about 13%
Target sequence (Q9UBB5 whole entry, looked up, the tested form may be a part): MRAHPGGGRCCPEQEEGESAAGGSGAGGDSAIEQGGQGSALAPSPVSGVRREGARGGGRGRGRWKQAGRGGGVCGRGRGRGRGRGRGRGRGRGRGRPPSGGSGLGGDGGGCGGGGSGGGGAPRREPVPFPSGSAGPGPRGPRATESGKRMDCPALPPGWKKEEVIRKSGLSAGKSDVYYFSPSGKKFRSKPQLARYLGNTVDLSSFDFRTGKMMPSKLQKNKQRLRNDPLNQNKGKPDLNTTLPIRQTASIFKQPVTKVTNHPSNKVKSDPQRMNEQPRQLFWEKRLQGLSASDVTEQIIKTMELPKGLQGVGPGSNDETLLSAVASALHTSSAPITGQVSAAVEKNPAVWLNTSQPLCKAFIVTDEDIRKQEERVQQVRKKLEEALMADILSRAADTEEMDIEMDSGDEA
LEDGF integ inh – blockers of LEDGF/p75-dependent integrase strand transfer – biochemical, TR-FRET, high throughput, primary screen; HIV-1 integrase (with human LEDGF/p75); TR-FRET IN-LEDGF/p75 DNA integration, Eu/Cy5; inhibition, % at 3.7 µM; 0.64% of 370,000 active;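 active = inhibition above the screen-wide mean plus 3 SD, cut at about 13% in these data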;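 also: signal is the Cy5 over europium emission ratio at 671 and 618 nm; 0% = plate median of compound wells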
TDP2 absorb – human TDP2 enzyme inhibitors, primary screen, biochemical, epi absorbance, recombinant enzyme | Tyrosyl-DNA phosphodiesterase 2 (Homo sapiens), O95551 | T5PNP hydrolysis, p-nitrophenol absorbance 415 nm | inhibition, % at 12.8 µM | 0.34% of 370,000 active | AID 720702, 2013;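 active = inhibition above the mean of all tested compounds plus 3 SD, set per campaign, cut at about 25% in these data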;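 also: 0% = DMSO with enzyme and 100% = buffer with substrate but no TDP2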
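Assay system: recombinant human TDP2 / Reagent: T5PNP substrate at 5 mM, a TopII-DNA adduct mimic / Measured by: epi absorbance from released p-nitrophenol / Evaluation: % inhibition relative to enzyme-containing and enzyme-free wells / Control set: enzyme-free and DMSO wells / Replicates: each compound tested once, singlicate / Schedule: enzyme reaction with compound for 2 h at 37 °C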
UHRF1 binding – UHRF1 methylated DNA binding inhibitors, primary screen, counter-screen for MBD2 inhibitor project, biochemical, TR-FRET, human UHRF1, single concentration; inhibition, % at 4.4 µM; UHRF1 binding to methylated oligo; 0.75% of 370,000 active; in the data active = inhibition above about 21%;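 also: UHRF1 SRA domain binding a hemimethylated CpG hairpin DNA probe; 0% = median of test compound wells and 100% = reference inhibitor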
IN multimer act – HIV-1 IN multimer formation enhancers, counter-screen for LEDGF/p75 integration inhibitor project, biochemical, TR-FRET; shares compounds with LEDGF integ inh; TR-FRET HIV-1 integrase multimerization; activation, % at 7.7 µM; 17% of 2,000 active; in the data active = activation above about 8.9%
TRFRET interf – TR-FRET optical interference artefacts, confirmation, artefact control for LEDGF/p75-dependent integration inhibitor project, biochemical, HIV-1 IN multimerization. shares compounds with LEDGF integ inh. TR-FRET optical interference counterscreen. 2,000 tested, under 10 active. inhibition, % at 7.7 µM;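 active = inhibition above the mean over all tested compounds plus 3 SD, which no compound reached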;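 also: 0% = integrase with antibodies and DMSO and 100% = antibodies without integrase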
IN-LEDGF confirm – inhibitors of HIV-1 IN-LEDGF/p75 DNA integration, confirmation, biochemical, TR-FRET; inhibition, % at 3.7 µM; shares compounds with LEDGF integ inh; TR-FRET LEDGF/p75-dependent HIV-1 integration; 36% of 2,000 active; in the data active = inhibition above about 14%
The depositor's hits bear a star; · = no result given. This is a sample that favours compounds with a hit; in the whole collection about 1.6% have one here.

SMILES	MBD2 inh	LEDGF integ inh	TDP2 absorb	UHRF1 binding	IN multimer act	TRFRET interf	IN-LEDGF confirm
COc1ccc(CCn2c(N)c(C(=O)NCc3ccco3)c3nc4ccccc4nc32)cc1	-7	4	9	-9	·	·	·
C=CCN(c1ccccc1Cl)S(=O)(=O)c1cccc(C(=O)NCCc2ccc(OC)cc2)c1	-3	90*	9	-1	-1	2	-9
O=C(N/N=C/c1cccnc1)c1cc(-c2cccs2)nc2ccccc12	1	1	4	0	·	·	·
COC(=O)[C@]12CCCCC=C1N(Cc1ccco1)C(=O)[C@H](CC(=O)NCC13CC4CC(CC(C4)C1)C3)C2	-2	28*	-3	1	0	1	-7
COC(=O)N1C[C@@H]2Oc3nccnc3O[C@@H]2C[C@@H]1c1ccccc1Br	-2	1	-15	2	·	·	·
COC(=O)c1c(NC(=O)CN2CCC3(O)CCCCC3C2c2cc(OC)ccc2OC)sc(C)c1C (stereo not drawn)	-3	15*	-3	-3	1	-3	-9
COc1ccc(S(=O)(=O)N(CC(=O)Nc2ccc(S(=O)(=O)N3CCOCC3)cc2)c2ccccc2)cc1	3	20*	2	-2	1	-2	1
CCCCCCCCn1c2c(c(=N)c3ccccc31)CCC2	-7	0	-8	-9	·	·	·
CC(C)Cc1nc(SCC(=O)Nc2nnc(CC(C)C)s2)n[nH]1	2	14*	-3	3	-1	5	3
CCOC(=O)c1[nH]c2ccc(OC)cc2c1NC(=O)c1nonc1C	-6	1	6	1	·	·	·
CCOC(=O)c1ccc(N=Nc2c(C)[nH]n(-c3ccccc3)c2=O)cc1	2	0	-10	-2	·	·	·
Cc1ccc2c(c1)C1CS(=O)(=O)N(CC(C)C)C(=O)N1C2 (stereo not drawn)	0	3	7	-3	·	·	·
CCCOC(=O)C1=C(C)N(C)C(=O)NC1c1cc2c(cc1[N+](=O)[O-])OCO2 (stereo not drawn)	10	3	10	8	·	·	·
Cc1ccccc1-c1cc2nc(NCc3cccnc3)n(C)c(=O)c2s1	-5	91*	2	1	1	-4	0
O=C(CN1CCN(c2ccc(Cl)cc2)CC1)Nc1cccc(F)c1	-3	32*	-6	-1	0	-1	-4
Cc1cccc(C)c1NC(=O)NCCSc1snnc1C	2	15*	3	2	0	0	2
CC(C)C[C@@H]1COc2cc(Br)ccc2S(=O)(=O)N1Cc1cn(CC2CCCCC2)nn1	2	-3	4	1	·	·	·
CC(C(=O)N(C)C1CCS(=O)(=O)C1)N1C(=O)/C(=C/c2ccco2)SC1=S (stereo not drawn)	-2	30*	-7	13	2	-8	15*
CCC(C)N(C(=O)CSc1nnc(-c2cc(OC)c(OC)c(OC)c2)o1)C(C)CC (stereo not drawn)	-6	1	-7	4	·	·	·
Cc1ccccc1S(=O)(=O)Cc1ccc(C(=O)NCc2ccc(F)cc2)o1	-1	-1	-6	4	·	·	·
CC(C)c1ccc(/C=C/C(=O)NCCCc2ccccc2)cc1	-2	76*	-16	-4	3	-15	-1
Cc1nn(-c2cc(C(F)(F)F)ccc2Cl)c2nc(C(F)(F)F)[nH]c(=O)c12	4	83*	-7	6	0	1	1
O=C(c1ccc2nc(-c3ccco3)c(-c3ccco3)nc2c1)N1CCN(c2ccccc2)CC1	-8	39*	-15	8	1	-5	14*
O=C(CC1CS(=O)(=O)CC1CC(=O)Oc1ccccc1F)Oc1ccccc1F (stereo not drawn)	-1	24*	3	2	2	-7	5
O=C(CC1CCCC1)N[C@H](C(=O)N1CCC[C@H]1C(=O)NCc1ccccc1)c1ccccc1	-3	-3	-7	0	·	·	·
SMILES	MBD2 inh	LEDGF integ inh	TDP2 absorb	UHRF1 binding	IN multimer act	TRFRET interf	IN-LEDGF confirm
CS(=O)(=O)N(CC(=O)N1CCOCC1)c1ccc(Cl)cc1	3	-3	0	1	·	·	·
CCOC(=O)c1ccccc1OC(=O)CS(=O)c1ccccc1[N+](=O)[O-] (stereo not drawn)	-2	-1	0	3	·	·	·
O=C(Nc1nc(-c2ccco2)c(-c2ccco2)s1)C1CC(=O)N(c2ccc3c(c2)OCCO3)C1 (stereo not drawn)	9	19*	0	9	13*	-64	42*
C/C(=N/NC(=O)CSc1nc2ccccc2n1C)c1ccc(O)cc1	2	-2	0	-4	·	·	·
COc1ccc(N=C2NC(=O)/C(=C\C=C\c3ccco3)S2)cc1	7	23*	16	4	16*	-83	55*
O=C(NCC1COCCO1)C1CCN(S(=O)(=O)c2cccs2)CC1 (stereo not drawn)	1	-2	4	-2	·	·	·
COc1ccc(Cl)cc1N(CC(=O)Nc1cccc(SC)c1)S(C)(=O)=O	-6	40*	-8	6	-1	3	-3
COc1ccc(CS(=O)(=O)CC(C)(O)c2ccc(Cl)cc2)cc1 (stereo not drawn)	-5	14*	10	-3	0	-2	0
CCCC(C)C(=O)NC1CCCCN(Cc2ccccc2C)C1=O (stereo not drawn)	-1	-1	6	0	·	·	·
O=S(=O)(O)c1cc(O)c(N=Nc2ccc(O)cc2O)c2ccccc12	-7	32*	16	12	95*	-339	40*
CC1=C(n2nnc([N+](=O)[O-])n2)C(c2cccnc2)C(C#N)=C(N)O1 (stereo not drawn)	-2	30*	13	2	2	-9	-2
Oc1ccc(N=Cc2cc(Br)c(N3CCOCC3)o2)cc1	-1	0	0	-5	·	·	·
COC(=O)[C@]12C[C@H](CC(=O)NCc3cccs3)C(=O)N(Cc3cccc4ccccc34)C1=C[C@H](COCc1ccccc1)O[C@@H]2C	1	-3	8	1	·	·	·
CCn1c(SCC(=O)Nc2cc(C)on2)nnc1-c1ccc(S(=O)(=O)N2CCN(C)CC2)cc1	-2	18*	13	0	0	2	-1
Cc1cc(/C=C\c2nc(O)c([N+](=O)[O-])c(=O)[nH]2)c(C)n1-c1ccccc1	3	29*	7	15	3	-14	7
CSc1nc2ccsc2c(=O)n1-c1cccnc1	2	3	-1	2	·	·	·
COC(=O)[C@]12C[C@H](CC(=O)N3CCN(C(=O)c4ccco4)CC3)C(=O)N(Cc3ccccc3)C1=C[C@H](C(C)C)O[C@@H]2C1CC1	0	5	0	-1	·	·	·
COc1ccc(NC(=O)Cn2c(=O)oc3cc(Cl)ccc32)c(OC)c1	-3	1	4	-2	·	·	·
COC(=O)CSc1nnc(NC(=O)c2ccc3c(c2)OCO3)s1	-5	25*	-6	0	0	-1	-13
